Source: ChEMBL document CHEMBL1914331, “N-O chemistry for antibiotics: discovery of N-alkyl-N-(pyridin-2-yl)hydroxylamine scaffolds as selective antibacterial agents using nitroso Diels-Alder and ene chemistry” (J Med Chem, 2011)
Values after ≈ are worked out from the molar mass of the structure shown.

Key:
Enterococcus faecalis [1] = experiment: Antimicrobial activity against Enterococcus faecalis ATCC 49532 assessed after 18 hrs by broth microdilution method; assay type: functional; details: ATCC 49532, 18 h
How it was run: (§1)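 CLSI broth microdilution in cation-adjusted MHII broth. 20 mM DMSO stocks were diluted to 512 µM, then serially 2-fold, giving final 128–0.0625 µM with 5×10⁵ CFU/mL inoculum. Incubated 18 h at 37 °C. MIC90 was the lowest concentration giving 90% inhibition by visual turbidity versus DMSO wells. Run in triplicate.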

Micrococcus luteus [2] = experiment: Antimicrobial activity against Micrococcus luteus ATCC 10240 after 24 hrs by Kirby-Bauer agar diffusion assay; assay type: functional
How it was run: (§2)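 Modified Kirby-Bauer well diffusion. Overnight LB cultures (18–24 h) were standardized in 0.9% saline to 0.5 McFarland and mixed into melted MHII agar at 47–50 °C, giving ~5×10³ CFU/mL. 9 mm wells received 50 µL of 2.0 mM compound in 10:1 MeOH:DMSO. Plates were incubated 24 h at 37 °C, then growth-inhibition zone diameter was measured (mm) by caliper.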

MCF7 = experiment: Cytotoxicity against human MCF7 cells; assay type: cell-based
Micrococcus luteus [3] = experiment: Antimicrobial activity against Micrococcus luteus ATCC 10240 assessed after 18 hrs by broth microdilution method; assay type: functional; details: ATCC 10240, 18 h; how it was run: as §1
HeLa = experiment: Cytotoxicity against human HeLa cells; assay type: cell-based
Staphylococcus aureus [4] = experiment: Antimicrobial activity against Staphylococcus aureus SG511 assessed after 18 hrs by broth microdilution method; assay type: functional; details: SG511, 18 h; how it was run: as §1
PC-3 = experiment: Cytotoxicity against human PC3 cells; assay type: cell-based
Enterococcus faecalis [5] = experiment: Antimicrobial activity against Enterococcus faecalis ATCC 49532 after 24 hrs by Kirby-Bauer agar diffusion assay; assay type: functional; how it was run: as §2
Staphylococcus aureus [6] = experiment: Antimicrobial activity against Staphylococcus aureus SG511 after 24 hrs by Kirby-Bauer agar diffusion assay; assay type: functional; how it was run: as §2

SMILES	MIC90 (Enterococcus faecalis [1]) [µM]	diameter of the inhibition zone (DIZ) (Micrococcus luteus [2])	Activity (MCF7)	MIC90 (Micrococcus luteus [3]) [µM]	Activity (HeLa)	MIC90 (Staphylococcus aureus [4]) [µM]	Activity (PC-3)	diameter of the inhibition zone (DIZ) (Enterococcus faecalis [5]) [mm]	diameter of the inhibition zone (DIZ) (Staphylococcus aureus [6]) [mm]
C=C(C)C(C)N(O)c1ccccn1 (racemic)	> 128	31 mm	Non-toxic	8 (≈ 1.43 µg/mL)	Non-toxic	128 (≈ 22.8 µg/mL)	Non-toxic	22	18
C=C(C)C(C)N(O)c1ncc(Cl)cc1Cl (racemic)	> 128	27 mm	Non-toxic	16 (≈ 3.95 µg/mL)	Non-toxic	> 128	Non-toxic	14	0
C=C(C)C(C)N(O)c1ccc(Cl)cn1 (racemic)	≥ 128	40 mm	Non-toxic	2 (≈ 0.425 µg/mL)	Non-toxic	128 (≈ 27.2 µg/mL)	Non-toxic	21	18
C=C(C)C(CC/C(C)=C/CO)N(O)c1cccc(CC)n1 (racemic)	> 128	31 mm	Non-toxic	2 (≈ 0.581 µg/mL)	Non-toxic	> 128	Non-toxic	19	18
C=C(C)C(C)N(O)c1cc(C)ccn1 (racemic)	> 128	29 mm	Non-toxic	4 (≈ 0.769 µg/mL)	Non-toxic	128 (≈ 24.6 µg/mL)	Non-toxic	22	20
CC(=O)ON(Cc1ccccc1)c1ccccn1	> 128	20 mm	Non-toxic	128 (≈ 31 µg/mL)	Non-toxic	> 128	Non-toxic	11	12
C=CCN(O)c1ccccn1	> 128	14 mm	Non-toxic	> 128	Non-toxic	> 128	Non-toxic	12	0
ON(Cc1cccc(Oc2ccccc2)c1)c1ccccn1	> 128	12 mm	Non-toxic	> 128	Non-toxic	> 128	Non-toxic	0	13
C=C(C)C(C)N(O)c1ncccc1C (racemic)	> 128	25 mm	Non-toxic	16 (≈ 3.08 µg/mL)	Non-toxic	> 128	Non-toxic	19	10
ON(Cc1ccccc1)c1ccccn1	> 128	24 mm	Non-toxic	64 (≈ 12.8 µg/mL)	Non-toxic	128 (≈ 25.6 µg/mL)	Non-toxic	20	18
COc1ccc(CON(Cc2ccccc2)c2ccccn2)cc1	> 128	0 mm	Non-toxic	> 128	Non-toxic	> 128	Non-toxic	0	0
CCCN(O)c1ccccn1	> 128	13 mm	Non-toxic	> 128	Non-toxic	> 128	Non-toxic	0	0
CN(O)c1ccccn1	> 128	18 mm	Non-toxic	≥ 128	Non-toxic	> 128	Non-toxic	0	0
CO[C@H]1C=CCC[C@@H]1Nc1ccc(Br)cn1 (racemic)	> 128	0 mm	Non-toxic	> 128	Non-toxic	> 128	Non-toxic	0	0
c1ccc(CNc2ccccn2)cc1	> 128	0 mm	Non-toxic	> 128	Non-toxic	> 128	Non-toxic	0	0
ON(Cc1ccc(C(F)(F)F)cc1)c1ccccn1	> 128	16 mm	Non-toxic	128 (≈ 34.3 µg/mL)	Non-toxic	> 128	Non-toxic	15	15

SMILES	MIC90 (Enterococcus faecalis [1]) [µM]	diameter of the inhibition zone (DIZ) (Micrococcus luteus [2])	Activity (MCF7)	MIC90 (Micrococcus luteus [3]) [µM]	Activity (HeLa)	MIC90 (Staphylococcus aureus [4]) [µM]	Activity (PC-3)	diameter of the inhibition zone (DIZ) (Enterococcus faecalis [5]) [mm]	diameter of the inhibition zone (DIZ) (Staphylococcus aureus [6]) [mm]
CO[C@H]1C=CCC[C@@H]1N(O)c1ccc(Br)cn1 (racemic)	> 128	34 mm	Non-toxic	4 (≈ 1.2 µg/mL)	Non-toxic	≥ 128	Non-toxic	20	18
C=C(C)C(C)N(O)c1ccc(Br)c(C)n1 (racemic)	> 128	35 mm	Non-toxic	4 (≈ 1.08 µg/mL)	Non-toxic	> 128	Non-toxic	12	13
Cc1cccc(N(O)[C@@H]2C=C[C@@H](OC(C)C)CC2)n1 (racemic)		>14 mm	Non-toxic		Non-toxic		Non-toxic		
CC(C)(C)OC(=O)NO		<=14 mm	Non-toxic		Non-toxic		Non-toxic		
COc1ccc(CON(Cc2cccc(Oc3ccccc3)c2)c2ccccn2)cc1		<=14 mm	Non-toxic		Non-toxic		Non-toxic		
CC(C)OC1C=C[C@@H](N(O)c2ccc(Br)cn2)C1 (mixture of isomers)		>14 mm	Non-toxic		Non-toxic		Non-toxic		
Cc1cccc(N2OC3C=CC2C3)n1 (racemic)		<=14 mm	Non-toxic		Non-toxic		Non-toxic		
C=C(C)C(CC/C(C)=C/CO)N(O)c1ccc(Br)cn1 (racemic)		>14 mm	Non-toxic		Non-toxic		Non-toxic		
Cc1cccc(N(O)[C@@H]2C=C[C@@H](OC(C)(C)C)CC2)n1 (racemic)		>14 mm	Non-toxic		Non-toxic		Non-toxic		
Cc1cccc(N(O)[C@@H]2C=CC(OC(C)C)C2)n1 (mixture of isomers)		>14 mm	Non-toxic		Non-toxic		Non-toxic		
CC(C)(C)OC1C=C[C@@H](N(O)c2ccc(Cl)cn2)C1 (mixture of isomers)		>14 mm	Non-toxic		Non-toxic		Non-toxic		
Cc1cccnc1N=O		<=14 mm	Non-toxic		Non-toxic		Non-toxic		
Brc1ccc(N2OC3C=CC2CC3)nc1 (racemic)		<=14 mm	Non-toxic		Non-toxic		Non-toxic		
O=Nc1ccc2ccccc2n1		<=14 mm	Non-toxic		Non-toxic		Non-toxic		
C[C@H](NC(=O)OC(C)(C)C)C(=O)NO		<=14 mm	Non-toxic		Non-toxic		Non-toxic		
Cc1cc(N2OC3C=CC2C3)no1 (racemic)		<=14 mm	Non-toxic		Non-toxic		Non-toxic		
